Experimental data as given in ChEMBL document CHEMBL1671855, “Establishment of a cell-based assay for screening of compounds inhibiting very early events in the cytomegalovirus replication cycle and characterization of a compound identified using the assay” (Antimicrob Agents Chemother, 2008).
One block for each molecule: values may come before it. Active and inactive are the calls of the source. The calls are words filed in the database; no cut-off is given here.

What was measured:
Human betaherpesvirus 5 [1] = assay: Antiviral activity against Human cytomegalovirus Towne infected in human hTERT-BJ1 cells assessed as inhibition of virus induced infection after 12 hrs post infection by luciferase reporter gene assay; format: functional, organism-based; conditions: BJ
Outline: (§1)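 hTERT-BJ1 cells (3 × 10^4/well, 96-well) infected next day with 2 × 10^3 PFU HCMV Towne and given 20 μM compound or DMSO over varied windows: added at set times and kept to harvest, removed at set times, or present 24 h from set start times. Luciferase measured at 48 h p.i. in three wells; mean and SD.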

Human betaherpesvirus 5 [2] = assay: Antiviral activity against Human cytomegalovirus Towne infected in human hTERT-BJ1 cells assessed as decrease in IE2 mRNA level at 5 uM after 24 hrs by immunofluorescent assay; format: functional, organism-based; conditions: BJ
Human betaherpesvirus 5 [3] = assay: Antiviral activity against 0.05 MOI Human cytomegalovirus Towne infected in human hTERT-BJ1 cells assessed as decrease in IE1 gene expression at 20 uM after 24 hrs by RT-PCR; format: functional, organism-based; conditions: BJ
Outline: (§2)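 hTERT-BJ1 cells (4 × 10^5 per T12.5 flask) infected with HCMV at MOI 0.05, cultured with DMSO, 15 μM roscovitine or 20 μM test compound for set periods; cells washed with PBS, stored at −80°C, total RNA purified; IE1, IE2 and G6PD transcripts by quantitative RT-PCR, IE1/IE2 given as CT after normalization to G6PD; triplicate experiments, mean and SD.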

Human betaherpesvirus 5 [4] = assay: Antiviral activity against 0.05 MOI Human cytomegalovirus Towne infected in human hTERT-BJ1 cells assessed as decrease in IE2 gene expression at 20 uM after 24 hrs by […]; format: functional, organism-based; conditions: BJ; outline: as §2
Human betaherpesvirus 5 [5] = assay: Antiviral activity against 0.05 MOI Human cytomegalovirus Towne infected in human hTERT-BJ1 cells assessed as decrease in IE1 gene expression at 15 uM after 24 hrs by RT-PCR; format: functional, organism-based; conditions: BJ; outline: as §2
Human betaherpesvirus 5 [6] = assay: Antiviral activity against 0.05 MOI Human cytomegalovirus Towne infected in human hTERT-BJ1 cells assessed as decrease in IE2 gene expression at 15 uM after 24 hrs by […]; format: functional, organism-based; conditions: BJ; outline: as §2
Human betaherpesvirus 5 [7] = assay: Antiviral activity against Human cytomegalovirus Towne infected in human hTERT-BJ1 cells assessed as decrease in G6PD gene expression at 20 uM after 24 hrs by RT-PCR; format: functional, organism-based; conditions: BJ; outline: as §2
Human betaherpesvirus 5 [8] = assay: Antiviral activity against Human cytomegalovirus Towne infected in human hTERT-BJ1 cells assessed as decrease in G6PD gene expression at 15 uM after 24 hrs by RT-PCR; format: functional, organism-based; conditions: BJ; outline: as §2
Human betaherpesvirus 5 [9] = assay: Antiviral activity against Human cytomegalovirus Towne infected in human hTERT-BJ1 cells assessed as inhibition of attachment of virus particles to the cell surface at 20 uM after 2 hrs post infection by quantitative PCR; format: functional, organism-based; conditions: BJ
Human betaherpesvirus 5 [10] = assay: Antiviral activity against Human cytomegalovirus Towne infected in human hTERT-BJ1 cells assessed as inhibition of attachment of virus particles to the cell surface at 1 mg/ml after 2 hrs post infection by quantitative PCR; format: functional, organism-based; conditions: BJ
Human betaherpesvirus 5 [11] = assay: Antiviral activity against Human cytomegalovirus Towne infected in human hTERT-BJ1 cells assessed as decrease in ICP22 mRNA level at 20 uM after 48 hrs by immunofluorescent assay; format: functional, organism-based; conditions: BJ
Caviid betaherpesvirus 2 = assay: Antiviral activity against Guinea pig cytomegalovirus (strain 22122; ATCC VR-682) infected in guinea pig lung fibroblast after 6 to 7 days by plaque reduction assay; format: functional, organism-based
Outline: (§3)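 Semiconfluent fibroblasts (HCMV Towne in HFL, GPCMV in guinea pig lung fibroblasts, MCMV Smith in NIH 3T3) in 12-well plates inoculated with 50 or 100 PFU, centrifuged 600 × g 30 min, 1–2 h at 37°C; inoculum replaced by twofold compound dilutions in 1% methylcellulose, 4% FBS. Incubation 4–5 d MCMV, 6–7 d GPCMV, 10–12 d HCMV; crystal violet/formalin stain, plaques counted, triplicate; EC50 by linear regression of log concentration vs % plaque reduction.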

Human betaherpesvirus 5 [12] = assay: Antiviral activity against Human cytomegalovirus Towne infected in human HFL after 10 to 12 days by plaque reduction assay; format: functional, organism-based; conditions: Human betaherpesvirus 5, Towne; outline: as §3
[13] = Antiviral activity against Murine cytomegalovirus strain Smith infected in mouse NIH 3T3 cells after 4 to 5 days by plaque reduction assay; format: functional, cell-based; conditions: Murid betaherpesvirus 1, NIH3T3; outline: as §3
[14] = Cytotoxicity against human hTERT-BJ1 cells; format: cell-based, BJ
Outline: (§4)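 Cells at 20–25% confluence in 96-well plates cultured 2–4 days with twofold serial compound dilutions or matching DMSO; supernatant removed, cells rinsed, viability read as ATP luminescence (CellTiter-Glo); triplicate; 50% cytotoxic concentration from log concentration vs RLU plot.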

[15] = Cytotoxicity against HLF cells; format: cell-based; conditions: human; outline: as §4
[16] = Selectivity index, ratio of CC50 for human hTERT-BJ1 cells to EC50 for Human cytomegalovirus Towne; format: toxicity, cell-based, BJ; conditions: read-out: Selectivity Index
[17] = Selectivity index, ratio of CC50 for human lung fibroblast cells to EC50 for Human cytomegalovirus Towne; format: toxicity, cell-based; conditions: read-out: Selectivity Index
Human betaherpesvirus 5 [18] = assay: Antiviral activity against Human cytomegalovirus RC256 infected in human hTERT-BJ1 cells after 1 hr by Immunostaining and Xgal staining; format: functional, organism-based; conditions: Human betaherpesvirus 5, RC256, BJ
Outline: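 hTERT-BJ1 cells infected with HCMV RC256, a β-galactosidase-expressing recombinant Towne strain, in the presence of various compound concentrations; infected cells counted after X-Gal staining to derive EC50.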

Human betaherpesvirus 5 [19] = assay: Antiviral activity against human cytomegalovirus Towne infected in human U4C-48 cells assessed as decrease in viral titer by luciferase reporter gene assay; format: functional, organism-based; conditions: Human betaherpesvirus 5, Towne
Outline: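 U4C-48 reporter cells (U373MG carrying TRL4 promoter-luciferase) infected with HCMV laboratory strain or clinical isolates and cultured 2 days with compound dilutions; luciferase read by chemiluminescence, triplicate. EC50 taken as concentration reducing luciferase to the level of cells given half the virus inoculum.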

Human betaherpesvirus 5 [20] = assay: Antiviral activity against Human cytomegalovirus AD169 infected in human U4C-48 cells assessed as decrease in viral titer by luciferase reporter gene assay; format: functional, organism-based; conditions: Human betaherpesvirus 5, AD169, U4C-48
Human betaherpesvirus 5 [21] = assay: Antiviral activity against 0.05 MOI Human cytomegalovirus Towne infected in human hTERT-BJ1 cells assessed as inhibition of viral DNA replication at 5 uM by qPCR; format: functional, organism-based; conditions: BJ
Outline: (§5)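 hTERT-BJ1 cells infected with HCMV at MOI 0.05 or 3.0, cultured for set durations with DMSO, 20 μM or 5 μM compound; DNA extracted (QIAamp) and HCMV UL83 and human albumin genes quantified by qPCR against plasmid and cellular DNA standards; viral copies divided by albumin copies as copies per cell; triplicate experiments, mean and SD.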

Human betaherpesvirus 5 [22] = assay: Antiviral activity against 0.05 MOI Human cytomegalovirus Towne infected in human hTERT-BJ1 cells assessed as inhibition of viral DNA replication at 20 uM by qPCR; format: functional, organism-based; conditions: BJ; outline: as §5
Human betaherpesvirus 5 [23] = assay: Antiviral activity against 3 MOI Human cytomegalovirus Towne infected in human hTERT-BJ1 cells assessed as inhibition of viral DNA replication at 5 uM by qPCR; format: functional, organism-based; conditions: BJ; outline: as §5
Human betaherpesvirus 5 [24] = assay: Antiviral activity against 3 MOI Human cytomegalovirus Towne infected in human hTERT-BJ1 cells assessed as inhibition of viral DNA replication at 20 uM by qPCR; format: functional, organism-based; conditions: BJ; outline: as §5
Human betaherpesvirus 5 [25] = assay: Antiviral activity against Human cytomegalovirus Towne infected in human hTERT-BJ1 cells assessed as inhibition of virus induced infection after 24 hrs post infection by luciferase reporter gene assay; format: functional, organism-based; conditions: BJ; outline: as §1
Human betaherpesvirus 5 [26] = assay: Antiviral activity against Human cytomegalovirus Towne infected in human hTERT-BJ1 cells assessed as inhibition of virus induced infection after 48 hrs post infection by luciferase reporter gene assay; format: functional, organism-based; conditions: BJ; outline: as §1
Human betaherpesvirus 5 [27] = assay: Antiviral activity against Human cytomegalovirus Towne infected in human hTERT-BJ1 cells assessed as inhibition of virus induced infection after 6 hrs post infection by luciferase reporter gene assay; format: functional, organism-based; conditions: BJ; outline: as §1
Human betaherpesvirus 5 [28] = assay: Antiviral activity against Human cytomegalovirus Towne infected in human hTERT-BJ1 cells assessed as decrease in IE1 mRNA level at 5 uM after 24 hrs by immunofluorescent assay; conditions: BJ

EC50 (Human betaherpesvirus 5 [12]): 2.5 µM
EC50 [13]: 3 µM
EC50 (Human betaherpesvirus 5 [18]): 3.5 µM
SMILES: NC(=O)C1CCN(c2c(Cl)cncc2Cl)CC1
inhibition (Human betaherpesvirus 5 [1]): Active
inhibition (Human betaherpesvirus 5 [2]): Active
Activity (Human betaherpesvirus 5 [3]): Active
Activity (Human betaherpesvirus 5 [4]): Active
Activity (Human betaherpesvirus 5 [5]): Active
Activity (Human betaherpesvirus 5 [6]): Active
Activity (Human betaherpesvirus 5 [7]): inactive
Activity (Human betaherpesvirus 5 [8]): inactive
inhibition (Human betaherpesvirus 5 [9]): inactive
inhibition (Human betaherpesvirus 5 [10]): Active
inhibition (Human betaherpesvirus 5 [11]): Active
EC50 (Caviid betaherpesvirus 2): 6.2 µM
CC50 [14]: 100 µM
CC50 [15]: 100 µM
selectivity ratio [16]: > 10
selectivity ratio [17]: > 10
EC50 (Human betaherpesvirus 5 [19]): 5 µM
EC50 (Human betaherpesvirus 5 [20]): 5 µM
inhibition (Human betaherpesvirus 5 [21]): Active
inhibition (Human betaherpesvirus 5 [22]): Active
inhibition (Human betaherpesvirus 5 [23]): Active
inhibition (Human betaherpesvirus 5 [24]): Active
inhibition (Human betaherpesvirus 5 [25]): Active
inhibition (Human betaherpesvirus 5 [26]): inactive
inhibition (Human betaherpesvirus 5 [27]): Active
inhibition (Human betaherpesvirus 5 [28]): Active

EC50 (Human betaherpesvirus 5 [12]): 1.4 µM
EC50 [13]: 5.7 µM
SMILES: Nc1nc2c(ncn2COC(CO)CO)c(=O)[nH]1 [GANCICLOVIR]
EC50 (Caviid betaherpesvirus 2): 25.9 µM
